Source: ChEMBL document CHEMBL1136753, “Optimization of 2-phenylaminoimidazo[4,5-h]isoquinolin-9-ones: orally active inhibitors of lck kinase” (J Med Chem, 2003)

Experiments:
[1] = species: Homo sapiens; assay: Inhibition of IL-2 production in human whole blood; type: functional
[2] = test system: Jurkat; assay: Inhibition of Calcium release in jurkat cells; type: functional, cell-based; conditions: Homo sapiens
In short: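 Jurkat cells loaded with Fluo-3, washed in HBSS with 1 mM CaCl₂, 1 mM MgCl₂, 10 mM HEPES, 2 mM probenecid, 1% FBS, pH 7.4. Final 3 × 10⁵ cells/mL. Compound added for 15 min at room temperature, then anti-CD3 (clone X35, final 0.25 µg/mL). FLIPR fluorescence followed for 13 min. Peak minus baseline plotted against concentration gives EC₅₀. Mean of two or more experiments in duplicate ± SD.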

[3] = biological target: Tyrosine-protein kinase Lck (Homo sapiens, UniProt P06239); assay: Inhibition of p56 Lck tyrosine kinase
[4] = biological target: AMP-activated protein kinase, AMPK; assay: Inhibition of AMP-activated Protein Kinase; type: protein-complex assay
In short: (§1)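 Serine/threonine kinase panel run through the Dundee consortium with ATP at 100 µM. IC₅₀ values are reported.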

[5] = Inhibition of Calcium/calmodulin-dependent protein kinase
[6] = biological target: Casein kinase II (Homo sapiens, UniProt P19784+P67870+P68400); assay: Inhibition of Casein kinase II; type: protein-complex assay; in short: as §1
[7] = biological target: Tyrosine-protein kinase CSK (Homo sapiens) (UniProt P41240); assay: Inhibition of Csk tyrosine kinase; conditions: concentration not given here
In short: (§2)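 DELFIA tyrosine kinase assay: enzyme at 0.8 nM final, biotin-poly-Glu₄-Tyr₁ substrate, 1 µM final ATP. Ten-point dilutions from 1 µg/mL final, 45 min at room temperature. Phosphotyrosine read by Eu-anti-phosphotyrosine time-resolved fluorescence. IC₅₀ is the mean of two or more determinations in duplicate.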

[8] = biological target: Cyclin-dependent kinase 2 (Homo sapiens, UniProt P24941); assay: Inhibition of Cyclin-dependent kinase 2; in short: as §1
[9] = biological target: Cyclin-dependent kinase 4 (Homo sapiens, UniProt P11802); assay: Inhibition of Cyclin-dependent kinase 4; in short: as §1
[10] = biological target: Glycogen synthase kinase-3 beta (Homo sapiens, UniProt P49841); assay: Inhibition of Glycogen synthase kinase-3 beta; in short: as §1
[11] = biological target: Hepatocyte growth factor receptor (Homo sapiens, UniProt P08581); assay: Inhibition of Hepatocyte growth factor receptor; type: cell-based
In short: (§3)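 DELFIA tyrosine kinase assay on neutravidin-coated plates. Substrate is biotinylated poly-Glu₄-Tyr₁, with ATP at or below Km. Compounds are tested in 10-point dose response. After 45 min at room temperature, Eu-labelled anti-phosphotyrosine is added and time-resolved fluorescence is read (ex 360/em 620 nm). IC₅₀ is the mean of ≥2 determinations in duplicate.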

[12] = biological target: Inhibitor of nuclear factor kappa-B kinase subunit alpha (Homo sapiens, UniProt O15111); assay: Inhibition of IKK alpha kinase; in short: as §1
[13] = biological target: Inhibitor of nuclear factor kappa-B kinase subunit beta (Homo sapiens, UniProt O14920); assay: Inhibition of IKK beta kinase; in short: as §1
[14] = biological target: Insulin receptor (Homo sapiens, UniProt P06213); assay: Inhibition of Insulin receptor; in short: as §3
[15] = Inhibition of Insulin-like growth factor receptor; in short: as §2
[16] = biological target: Tyrosine-protein kinase ITK/TSK (Homo sapiens, UniProt Q08881); assay: Inhibition of IL-2-inducible T-cell kinase (Itk kinase) was measured using DELFIA (dissociation enhanced lanthanide fluoroimmunoassay); in short: as §3
[17] = biological target: MAP kinase-activated protein kinase 2 (Homo sapiens, UniProt P49137); assay: Inhibition of MAP kinase-activated protein kinase 1b/MAP kinase-activated protein kinase 2; in short: as §1
[18] = biological target: Ribosomal protein S6 kinase alpha-5 (Homo sapiens, UniProt O75582); assay: Inhibition of MSK-1 kinase
In short: (§4)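 Run externally by the Dundee consortium kinase panel with 100 µM ATP. IC50 values in µM.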

[19] = biological target: Mitogen-activated protein kinase; ERK1/ERK2 (Homo sapiens, UniProt P27361+P28482); assay: Inhibition of Mitogen-activated protein kinase; type: protein assay; in short: as §1
[20] = Inhibition of Platelet-derived growth factor receptor; in short: as §2
[21] = Inhibition of PHK phosphorylase kinase
[22] = biological target: Protein kinase C (PKC); assay: Inhibition of Protein kinase C; type: protein assay; in short: as §1
[23] = biological target: 3-phosphoinositide-dependent protein kinase 1 (Homo sapiens, UniProt O15530); assay: Inhibition of Phospho-inositide dependent kinase 1 (PDK1); in short: as §1
[24] = biological target: cAMP-dependent protein kinase (PKA) (Homo sapiens, UniProt P22694+P17612+P22612); assay: Inhibition of Protein kinase A (PKA); type: protein assay; in short: as §1
[25] = biological target: RAC-alpha serine/threonine-protein kinase (Homo sapiens, UniProt P31749); assay: Inhibition of Protein kinase B alpha; in short: as §1
[26] = biological target: Receptor tyrosine-protein kinase erbB-2 (Homo sapiens, UniProt P04626); assay: Inhibition of Protein kinase HER-2; in short: as §3
[27] = biological target: MAP kinase-activated protein kinase 5 (Homo sapiens, UniProt Q8IW41); assay: Inhibition of Protein kinase PRAK; in short: as §4
[28] = biological target: Rho-associated protein kinase 2 (Homo sapiens, UniProt O75116); assay: Inhibition of Protein kinase ROCK2; in short: as §1
[29] = biological target: Tyrosine-protein kinase Lyn (Homo sapiens, UniProt P07948); assay: Inhibition of Protein tyrosine kinase Lyn; in short: as §3
[30] = biological target: Serine/threonine-protein kinase Chk1 (Homo sapiens, UniProt O14757); assay: Inhibition of Serine/threonine-protein kinase Chk1; in short: as §4
[31] = tissue or blood; type: functional, tissue-based; conditions: Homo sapiens
[32] = biological target: Ribosomal protein S6 kinase (P70S6K) (Homo sapiens, UniProt P23443+Q9UBS0); assay: Inhibition of Ribosomal protein S6 kinase (P70S6K kinase); type: protein-complex assay; in short: as §1
[33] = biological target: Proto-oncogene tyrosine-protein kinase Src (Homo sapiens, UniProt P12931); assay: Inhibition of Src protein tyrosine kinase; in short: as §3
[34] = biological target: Serine/threonine-protein kinase Sgk1 (Homo sapiens, UniProt O00141); assay: Inhibition of Serum/glucocorticoid regulated kinase; in short: as §1
[35] = biological target: Vascular endothelial growth factor receptor (Homo sapiens, UniProt P17948+P35916+P35968); assay: Inhibition of Vascular endothelial growth factor receptor; type: protein assay; in short: as §3
[36] = biological target: Tyrosine-protein kinase SYK (Homo sapiens, UniProt P43405); assay: Inhibition of Syk protein tyrosine kinase; in short: as §3
[37] = biological target: c-Jun N-terminal kinase, JNK (Homo sapiens, UniProt P45983+P53779+P45984); assay: Inhibition of c-Jun N-terminal kinase; type: protein assay; in short: as §1
[38] = biological target: Tyrosine-protein kinase ZAP-70 (Homo sapiens, UniProt P43403); assay: Inhibition of Zeta-chain (TCR) associated protein kinase 70 kDa (ZAP-70)
In short: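 Kinase-panel IC50 with ATP at or below the Km of each listed kinase. Each value is the mean of two or more separate determinations, each in duplicate.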

Tyrosine-protein kinase Lck, sequence (P06239 whole entry): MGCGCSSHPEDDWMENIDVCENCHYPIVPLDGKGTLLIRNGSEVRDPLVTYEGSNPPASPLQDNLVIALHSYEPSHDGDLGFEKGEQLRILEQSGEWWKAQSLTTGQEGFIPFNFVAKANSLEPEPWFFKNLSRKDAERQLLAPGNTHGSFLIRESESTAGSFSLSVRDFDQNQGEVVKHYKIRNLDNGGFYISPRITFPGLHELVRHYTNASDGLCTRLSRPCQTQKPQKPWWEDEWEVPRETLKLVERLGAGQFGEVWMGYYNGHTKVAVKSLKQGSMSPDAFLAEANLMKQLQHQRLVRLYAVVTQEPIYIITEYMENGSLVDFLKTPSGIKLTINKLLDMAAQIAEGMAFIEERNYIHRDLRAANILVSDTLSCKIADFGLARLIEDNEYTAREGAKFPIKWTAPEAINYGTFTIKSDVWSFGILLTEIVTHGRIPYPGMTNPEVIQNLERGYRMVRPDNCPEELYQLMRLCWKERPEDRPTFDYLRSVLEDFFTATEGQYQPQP
Ribosomal protein S6 kinase alpha-5, sequence (O75582 whole entry): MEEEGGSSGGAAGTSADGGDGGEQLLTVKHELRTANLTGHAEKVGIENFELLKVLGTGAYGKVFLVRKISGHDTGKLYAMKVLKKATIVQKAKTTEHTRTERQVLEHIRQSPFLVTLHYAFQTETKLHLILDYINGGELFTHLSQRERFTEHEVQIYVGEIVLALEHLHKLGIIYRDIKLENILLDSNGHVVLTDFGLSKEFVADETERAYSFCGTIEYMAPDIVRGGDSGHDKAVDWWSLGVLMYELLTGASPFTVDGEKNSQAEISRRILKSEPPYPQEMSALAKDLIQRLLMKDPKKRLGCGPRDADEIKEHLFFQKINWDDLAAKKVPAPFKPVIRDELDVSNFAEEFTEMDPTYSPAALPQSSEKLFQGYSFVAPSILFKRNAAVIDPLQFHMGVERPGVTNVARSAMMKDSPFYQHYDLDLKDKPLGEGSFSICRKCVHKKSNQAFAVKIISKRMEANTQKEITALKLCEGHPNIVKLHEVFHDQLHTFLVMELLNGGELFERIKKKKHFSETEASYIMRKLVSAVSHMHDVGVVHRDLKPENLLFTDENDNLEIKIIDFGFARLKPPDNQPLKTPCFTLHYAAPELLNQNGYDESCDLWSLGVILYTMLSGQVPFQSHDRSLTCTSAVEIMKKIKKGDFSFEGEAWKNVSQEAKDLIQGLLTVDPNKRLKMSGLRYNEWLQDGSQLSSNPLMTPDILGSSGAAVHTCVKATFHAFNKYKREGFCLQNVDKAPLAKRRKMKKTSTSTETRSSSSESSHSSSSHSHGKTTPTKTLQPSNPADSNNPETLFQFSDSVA
Cyclin-dependent kinase 4, sequence (P11802 whole entry): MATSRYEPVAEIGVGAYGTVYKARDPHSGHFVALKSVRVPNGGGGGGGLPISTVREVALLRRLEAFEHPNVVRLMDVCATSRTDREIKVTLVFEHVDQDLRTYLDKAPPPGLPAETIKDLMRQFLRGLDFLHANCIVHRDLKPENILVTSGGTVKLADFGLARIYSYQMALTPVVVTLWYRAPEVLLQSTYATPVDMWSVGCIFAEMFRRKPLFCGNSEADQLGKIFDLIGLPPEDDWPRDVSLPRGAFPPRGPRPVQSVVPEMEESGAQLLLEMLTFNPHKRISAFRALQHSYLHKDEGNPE
Hepatocyte growth factor receptor, sequence (P08581 whole entry): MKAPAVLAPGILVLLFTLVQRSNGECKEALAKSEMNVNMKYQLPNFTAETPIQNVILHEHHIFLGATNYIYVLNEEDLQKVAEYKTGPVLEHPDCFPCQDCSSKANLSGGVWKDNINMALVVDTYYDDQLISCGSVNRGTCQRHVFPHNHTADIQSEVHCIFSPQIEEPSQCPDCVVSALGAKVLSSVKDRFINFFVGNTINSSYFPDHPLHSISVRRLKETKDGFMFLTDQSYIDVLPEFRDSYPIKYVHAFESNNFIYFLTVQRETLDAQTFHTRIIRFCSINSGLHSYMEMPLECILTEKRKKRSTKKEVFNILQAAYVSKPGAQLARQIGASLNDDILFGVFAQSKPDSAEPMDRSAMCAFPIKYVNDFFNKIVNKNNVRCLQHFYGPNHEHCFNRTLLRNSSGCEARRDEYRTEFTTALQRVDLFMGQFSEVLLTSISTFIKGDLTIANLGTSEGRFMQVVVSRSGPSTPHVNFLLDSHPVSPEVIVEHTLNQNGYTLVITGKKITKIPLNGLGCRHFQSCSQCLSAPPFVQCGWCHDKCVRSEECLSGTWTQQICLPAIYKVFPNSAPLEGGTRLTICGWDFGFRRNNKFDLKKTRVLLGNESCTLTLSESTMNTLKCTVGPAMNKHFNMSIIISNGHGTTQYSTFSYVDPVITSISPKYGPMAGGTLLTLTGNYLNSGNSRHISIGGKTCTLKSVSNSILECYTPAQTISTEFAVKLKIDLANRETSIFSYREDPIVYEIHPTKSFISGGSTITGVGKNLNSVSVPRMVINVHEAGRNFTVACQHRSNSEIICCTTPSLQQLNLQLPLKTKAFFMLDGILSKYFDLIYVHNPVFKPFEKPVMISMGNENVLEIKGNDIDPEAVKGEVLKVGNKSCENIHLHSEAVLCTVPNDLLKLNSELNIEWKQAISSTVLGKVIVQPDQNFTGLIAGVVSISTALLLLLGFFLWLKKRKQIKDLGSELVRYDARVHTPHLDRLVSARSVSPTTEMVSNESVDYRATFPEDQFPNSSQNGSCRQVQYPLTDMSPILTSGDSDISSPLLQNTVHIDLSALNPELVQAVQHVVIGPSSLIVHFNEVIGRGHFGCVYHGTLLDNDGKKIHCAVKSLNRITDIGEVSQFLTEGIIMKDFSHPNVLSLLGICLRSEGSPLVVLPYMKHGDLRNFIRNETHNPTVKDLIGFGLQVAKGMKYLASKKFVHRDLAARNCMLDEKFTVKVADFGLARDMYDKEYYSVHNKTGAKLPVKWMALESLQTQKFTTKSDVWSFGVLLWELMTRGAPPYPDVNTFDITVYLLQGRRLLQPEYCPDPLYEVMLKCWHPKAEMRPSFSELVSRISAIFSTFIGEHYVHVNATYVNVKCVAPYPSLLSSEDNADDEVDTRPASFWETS
3-phosphoinositide-dependent protein kinase 1, sequence (O15530 whole entry): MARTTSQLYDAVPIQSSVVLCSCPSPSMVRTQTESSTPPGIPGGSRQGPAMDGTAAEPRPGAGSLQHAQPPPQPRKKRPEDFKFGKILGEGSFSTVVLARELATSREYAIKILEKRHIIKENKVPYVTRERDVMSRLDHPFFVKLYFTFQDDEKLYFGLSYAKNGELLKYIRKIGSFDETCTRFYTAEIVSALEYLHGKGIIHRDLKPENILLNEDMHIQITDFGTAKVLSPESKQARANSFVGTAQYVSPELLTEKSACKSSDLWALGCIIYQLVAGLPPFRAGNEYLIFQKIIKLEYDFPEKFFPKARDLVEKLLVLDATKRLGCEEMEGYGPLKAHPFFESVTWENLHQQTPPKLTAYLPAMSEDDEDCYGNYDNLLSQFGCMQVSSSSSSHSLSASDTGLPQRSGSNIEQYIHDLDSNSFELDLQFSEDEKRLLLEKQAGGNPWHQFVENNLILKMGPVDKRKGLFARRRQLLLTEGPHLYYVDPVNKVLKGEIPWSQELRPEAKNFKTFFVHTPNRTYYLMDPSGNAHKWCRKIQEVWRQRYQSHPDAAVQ
Tyrosine-protein kinase CSK (Homo sapiens), sequence (P41240 2-450 limits assumed): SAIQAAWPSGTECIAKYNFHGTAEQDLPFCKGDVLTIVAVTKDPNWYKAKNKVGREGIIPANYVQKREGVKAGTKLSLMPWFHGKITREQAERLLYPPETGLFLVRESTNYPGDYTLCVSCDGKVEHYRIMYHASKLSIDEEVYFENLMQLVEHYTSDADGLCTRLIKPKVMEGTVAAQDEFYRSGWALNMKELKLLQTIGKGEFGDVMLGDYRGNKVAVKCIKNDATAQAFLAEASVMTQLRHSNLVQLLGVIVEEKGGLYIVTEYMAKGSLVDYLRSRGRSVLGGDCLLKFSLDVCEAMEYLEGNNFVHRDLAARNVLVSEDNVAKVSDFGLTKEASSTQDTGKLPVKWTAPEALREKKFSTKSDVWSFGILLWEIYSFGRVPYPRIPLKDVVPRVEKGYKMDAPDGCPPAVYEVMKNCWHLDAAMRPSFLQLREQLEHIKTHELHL
Tyrosine-protein kinase ZAP-70, sequence (P43403 whole entry): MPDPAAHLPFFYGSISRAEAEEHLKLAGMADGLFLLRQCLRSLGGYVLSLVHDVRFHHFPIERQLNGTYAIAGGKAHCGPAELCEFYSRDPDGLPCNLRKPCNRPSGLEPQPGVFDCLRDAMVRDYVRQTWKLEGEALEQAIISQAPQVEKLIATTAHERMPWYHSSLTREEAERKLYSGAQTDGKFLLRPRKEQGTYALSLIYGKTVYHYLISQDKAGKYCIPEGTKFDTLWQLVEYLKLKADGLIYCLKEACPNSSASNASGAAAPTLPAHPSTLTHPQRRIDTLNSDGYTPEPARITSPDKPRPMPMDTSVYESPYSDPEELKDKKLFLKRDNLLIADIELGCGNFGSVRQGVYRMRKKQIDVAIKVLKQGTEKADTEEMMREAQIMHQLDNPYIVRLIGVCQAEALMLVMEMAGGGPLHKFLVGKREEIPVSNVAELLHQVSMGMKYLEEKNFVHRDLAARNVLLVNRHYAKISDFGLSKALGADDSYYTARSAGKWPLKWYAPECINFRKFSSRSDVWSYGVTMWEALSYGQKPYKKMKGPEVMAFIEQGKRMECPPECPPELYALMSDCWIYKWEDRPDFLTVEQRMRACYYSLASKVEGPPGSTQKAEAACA
MAP kinase-activated protein kinase 2, sequence (P49137 whole entry): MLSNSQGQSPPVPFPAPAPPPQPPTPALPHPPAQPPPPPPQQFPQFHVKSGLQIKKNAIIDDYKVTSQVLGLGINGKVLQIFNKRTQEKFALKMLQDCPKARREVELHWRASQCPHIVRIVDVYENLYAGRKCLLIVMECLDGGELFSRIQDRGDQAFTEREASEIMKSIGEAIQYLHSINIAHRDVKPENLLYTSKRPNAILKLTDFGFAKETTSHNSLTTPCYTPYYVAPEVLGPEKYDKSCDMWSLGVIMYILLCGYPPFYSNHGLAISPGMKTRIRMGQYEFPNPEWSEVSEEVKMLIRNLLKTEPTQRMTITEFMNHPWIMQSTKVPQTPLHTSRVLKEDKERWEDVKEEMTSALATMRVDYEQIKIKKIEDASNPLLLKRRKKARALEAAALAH

Cc1nc(O)c2c(ccc3nc(Nc4c(Cl)cccc4Cl)n(C)c32)c1C
EC50 [1]: 1100 nM | EC50 [2]: 130 nM | IC50 [3]: 23 nM

Cc1nc(O)c2c(ccc3[nH]c(Nc4c(Cl)cccc4Cl)nc32)c1C
EC50 [2]: 180 nM | IC50 [3]: 110 nM

CCN(CC)C/C=C/c1nc(O)c2c(ccc3nc(Nc4c(Cl)cccc4Cl)n(C)c32)c1C
IC50 [4]: > 1000 nM | IC50 [5]: > 100000 nM | IC50 [6]: > 1000 nM | inhibition [7]: 87% | IC50 [8]: > 1000 nM | IC50 [9]: > 100000 nM | IC50 [10]: > 1000 nM | EC50 [1]: 1800 nM | IC50 [11]: > 100000 nM | IC50 [12]: 50000 nM | IC50 [13]: 50000 nM | IC50 [14]: > 100000 nM | IC50 [15]: > 100000 nM | EC50 [2]: 7 nM | IC50 [16]: > 10000 nM | IC50 [17]: > 1000 nM | IC50 [18]: > 1000 nM | IC50 [19]: > 30000 nM | IC50 [20]: 8 nM | IC50 [21]: > 1000 nM | IC50 [22]: > 300000 nM | IC50 [23]: > 1000 nM | IC50 [24]: > 100000 nM | IC50 [25]: > 1000 nM | IC50 [26]: > 10000 nM | IC50 [27]: > 1000 nM | IC50 [28]: > 1000 nM | IC50 [29]: 2 nM | IC50 [30]: > 1000 nM | EC50 [31]: 130 nM | IC50 [32]: > 1000 nM | IC50 [33]: 0.2 nM | IC50 [34]: > 1000 nM | IC50 [35]: > 100000 nM | IC50 [36]: > 40000 nM | IC50 [37]: > 1000 nM | IC50 [38]: 400 nM

COC(=O)/C=C/c1nc(O)c2c(ccc3nc(Nc4c(Cl)cccc4Cl)n(C)c32)c1C
EC50 [2]: 70 nM | IC50 [3]: 86 nM

Cc1nc(O)c2c(cc(CNCCO)c3nc(Nc4c(Cl)cccc4Cl)n(C)c32)c1C
EC50 [2]: 120 nM | IC50 [3]: 26 nM

Cc1c(/C=C/CN2CCCC2)nc(O)c2c1ccc1nc(Nc3c(Cl)cccc3Cl)n(C)c12
EC50 [1]: 300 nM | EC50 [2]: 5 nM | EC50 [31]: 150 nM

CCOC(=O)Cc1c(C)nc(O)c2c1ccc1nc(Nc3c(Cl)cccc3Cl)n(C)c12
EC50 [2]: 140 nM | IC50 [3]: 700 nM

Cc1c(C=O)nc(O)c2c1ccc1nc(Nc3c(Cl)cccc3Cl)n(C)c12
EC50 [2]: 450 nM | IC50 [3]: 170 nM

Cc1nc(O)c2c(ccc3nc(Nc4c(Cl)cccc4Cl)n(C)c32)c1CCN1CCOCC1
EC50 [2]: 270 nM | IC50 [3]: 30 nM

Cc1nc(O)c2c(cc(-c3ccc(F)nc3F)c3nc(Nc4c(Cl)cccc4Cl)n(C)c32)c1C
EC50 [2]: 370 nM | IC50 [3]: 50 nM

CCc1nc(O)c2c(ccc3nc(Nc4c(Cl)cccc4Cl)n(C)c32)c1C
EC50 [2]: 80 nM | IC50 [3]: 780 nM

Cc1c(/C=C/CN(C)C)nc(O)c2c1ccc1nc(Nc3c(Cl)cccc3Cl)n(C)c12
EC50 [1]: 680 nM | EC50 [2]: 10 nM | EC50 [31]: 560 nM | IC50 [3]: 3 nM

Cc1nc(O)c2c(ccc3nc(Nc4c(Cl)cccc4Cl)n(C)c32)c1CC(=O)N1CCCC1
EC50 [2]: 270 nM | IC50 [3]: 740 nM

Cc1c(CO)nc(O)c2c1ccc1nc(Nc3c(Cl)cccc3Cl)n(C)c12
EC50 [2]: 240 nM | IC50 [3]: 770 nM

COC(=O)c1c(C)nc(O)c2c1ccc1nc(Nc3c(Cl)cccc3Cl)n(C)c12
EC50 [2]: 90 nM | IC50 [3]: 87 nM

C=CC(O)c1nc(O)c2c(ccc3nc(Nc4c(Cl)cccc4Cl)n(C)c32)c1C (stereo not drawn)
EC50 [2]: 1300 nM | IC50 [3]: 570 nM

COC(=O)CCc1nc(O)c2c(ccc3nc(Nc4c(Cl)cccc4Cl)n(C)c32)c1C
EC50 [2]: 230 nM | IC50 [3]: 360 nM
